Measured values: ChEMBL document CHEMBL1770142, “Improvement of the synthesis and pharmacokinetic properties of chromenotriazolopyrimidine MDM2-p53 protein-protein inhibitors” (Bioorg Med Chem Lett, 2011)
Converted amounts (≈) assume the structure as drawn.

What was measured:
[1] = Mean residence time in rat at 0.5 mg/kg, iv; format: ADME, organism-based; parameters: dose 0.5 mg/kg, route intravenous; conditions: in vivo
Procedure, shortened: (§1)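 Rat PK: intravenous 0.5 mg/kg in 100% DMSO; oral 2.0 mg/kg in 0.5% methylcellulose/1% Tween 80/98.5% water. Plasma profiles give MRT, Vdss and CL from the iv arm and F from the oral arm.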

[2] = Solubility of the compound in phosphate buffer saline; format: physicochemical
[3] = Oral bioavailability in rat at 2 mg/kg; format: ADME, organism-based; conditions: in vivo; procedure, shortened: as §1
[4] = Volume of distribution at steady state in rat at 0.5 mg/kg, iv; format: ADME, organism-based; parameters: dose 0.5 mg/kg, route intravenous; conditions: in vivo, read-out: Vdss; procedure, shortened: as §1
[5] = Volume of distribution at steady state in rat at 2 mg/kg, iv; format: ADME, organism-based; parameters: dose 2 mg/kg, route intravenous; conditions: in vivo, read-out: Vdss
Procedure, shortened: (§2)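 Rats dosed intravenously at 2.0 mg/kg in DMSO, or orally at 5.0 mg/kg in 2% HPMC, 1% Tween 80, pH 2.2 with HCl. Plasma levels of parent and of the 4/5 conversion products were followed over time. iv parameters and oral bioavailability were taken from these profiles.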

[6] = Oral bioavailability in rat at 5 mg/kg, po; format: ADME, organism-based; conditions: in vivo; procedure, shortened: as §2
[7] = Mean residence time in rat at 2 mg/kg, iv; format: ADME, organism-based; parameters: dose 2 mg/kg, route intravenous; conditions: in vivo; procedure, shortened: as §2

Compound | MRT [1] [h] | solubility [2] [µg/mL] | bioavailability [3] [%] | Vd [4] [L/kg] | Vd [5] [L/kg] | bioavailability [6] [%] | MRT [7] [h]
O=C(O)CCCCN1C2=C([C@H](c3ccc(Br)cc3)n3ncnc31)[C@@H](c1ccc(Br)cc1)Oc1ccccc12 | 4.1 | 6.1 (≈ 9.59 µM) | 54 | 1.7 | – | – | –
CN1C2=C([C@H](c3ccc(Br)cc3)n3ncnc31)[C@@H](c1ccc(Br)cc1)Oc1ccccc12 | – | < 1 | – | – | 9.9 | 23 | 2.4
O=C(O)CN1C2=C([C@H](c3ccc(Br)cc3)n3ncnc31)[C@@H](c1ccc(Br)cc1)Oc1ccccc12 | 0.46 | 132 (≈ 222 µM) | 14 | 2.6 | – | – | –
